# Source: ChEMBL document CHEMBL2176997, “Salicylanilide inhibitors of Toxoplasma gondii” (J Med Chem, 2012)
# The source made the active and inactive calls. No cut-off for these calls is given here.
# Assays:
# Toxoplasma gondii [1] = assay: Antiapicomplexan activity against Toxoplasma gondii RH tachyzoites infected in HFF cells assessed as [3H]-uracil incorporation after 24 hrs by scintillation luminescence counter; assay type: functional
# Summary of the method: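 Confluent HFF monolayers in IMDM-C (10% FBS) infected with 3,500 needle-released tachyzoites per well. Compounds from 10 mM DMSO stocks, diluted in medium (final DMSO ≤0.1%), were added 1 h after infection, with 0.1% DMSO as vehicle control. [3H]-uracil (25 µL of 0.1 mCi/mL) was added 24 h before harvest onto glass-fibre filters and counted by scintillation. Cultures were kept at 33°C or 37°C, 5% CO2.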
# Toxoplasma gondii [2] = assay: Antiapicomplexan activity against Toxoplasma gondii ME49 oocysts infected in HLA B07 transgenic mouse assessed as increase in survival at 25 to 100 mg/kg, po; assay type: functional, organism-based
# Summary of the method: (§1)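 Female B7 mice (~25 g), 5 per group, given 100 ME49 or TgGoatUS4 oocysts by oral gavage, plus 100 mg/kg (2.5 mg/mL) or 25 mg/kg ([…]) of test compound as 1.0 mL oral-gavage suspension. Vehicle DMSO 1.0%/PEG 400 5.0%/0.5% CMC 94.0%. Infected untreated and drug-only groups included. Mice observed daily and day of death recorded. Impression smears examined for tachyzoites.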
# Mus musculus = assay: Toxicity in HLA B07 transgenic mouse assessed as survival at 25 to 100 mg/kg, po administered for 9 days measured after day 10; assay type: organism-based; parameters: dose 25-100 mg/kg, route oral; details: in vivo, 216 h
# Plasmodium falciparum [3] = assay: Antiapicomplexan activity against chloroquine-resistant Plasmodium falciparum TM91-C235 assessed as growth inhibition after 72 hrs by MSF assay; assay type: functional, organism-based; details: TM91-C235, 72 h
# Summary of the method: (§2)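 P. falciparum D6 or TM91-C235, late-ring/early-trophozoite stage, cultured at 0.3% parasitemia and 2% hematocrit on predosed plates. Twelve two-fold dilutions spanned 0.5–10000 ng/ml final, in quadruplicate, with chloroquine control. Incubation 72 h at 37°C under 5% CO2/5% O2/90% N2. Lysis buffer with SYBR Green I (10x final) was added, then 24 h dark at room temperature. IC50 from fluorescence by sigmoidal variable-slope regression.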
# Toxoplasma gondii [4] = assay: Parasitocidal activity against Toxoplasma gondii RH tachyzoites expressing yellow fluorescent protein infected in HFF cells at 1 uM administered for 10 days followed by compound wash out measured after 11 to 25 days; assay type: functional, organism-based
# Summary of the method: (§3)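 RH-YFP tachyzoites in HFF cells given compound at 1 μM under one of four regimens: 4 days then removal; 10 days then removal; refreshed at day 4 and removed at day 10; or maintained throughout. Parasite growth was followed as YFP fluorescence over time.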
# Toxoplasma gondii [5] = assay: Parasitocidal activity against Toxoplasma gondii RH tachyzoites expressing yellow fluorescent protein infected in HFF cells at 1 uM administered for 4 days followed by compound refreshment on day 4 and compound wash out on day 10 measured after 11 to 25 days; assay type: functional, organism-based; summary of the method: as §3
# HFF = assay: Cytotoxicity against HFF cells assessed as survival by WST1 assay; assay type: cell-based; details: human
# Summary of the method: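 Confluent HFF cells were treated with compounds at the concentrations used in the challenge assays. On the final day WST-1 reagent was added, followed by 1 h incubation in the dark at 37°C and absorbance reading at 420 nm.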
# Toxoplasma gondii [6] = assay: Antiapicomplexan activity against Toxoplasma gondii RH tachyzoites expressing yellow fluorescent protein infected in HFF cells after 72 hrs by fluorescence assay; assay type: functional, organism-based
# Summary of the method: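 Confluent HFF monolayers in IMDM-C (10% FBS) infected with 3,500 RH-YFP tachyzoites per well. Compounds were added 1 h later from 10 mM DMSO stocks, final DMSO ≤0.1%. Pyrimethamine/sulfadiazine and 0.1% DMSO served as controls. After 72 h YFP fluorescence was read (ex 514, em 540 nm, bottom optics), giving MIC50/MIC90 ranges. Plates held at 33°C or 37°C, 5% CO2.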
# Toxoplasma gondii [7] = assay: Antiapicomplexan activity against Toxoplasma gondii THdhxgTRP tachyzoites harboring insertional mutation assessed as growth inhibition after 6 weeks; assay type: functional, organism-based
# Toxoplasma gondii [8] = assay: Antiapicomplexan activity against Toxoplasma gondii TgGoatUS4 oocysts infected in HLA B07 transgenic mouse assessed as increase in survival at 25 to 100 mg/kg, po; assay type: functional, organism-based; summary of the method: as §1
# Plasmodium falciparum [9] = assay: Antiapicomplexan activity against chloroquine-sensitive Plasmodium falciparum D6 assessed as growth inhibition after 72 hrs by MSF assay; assay type: functional, organism-based; details: D6, 72 h; summary of the method: as §2
# Toxoplasma gondii [10] = assay: Parasitocidal activity against Toxoplasma gondii RH tachyzoites expressing yellow fluorescent protein infected in HFF cells assessed as parasite growth inhibition at 1 uM administered for 25 days followed by compound wash out; assay type: functional, organism-based; summary of the method: as §3
# Toxoplasma gondii [11] = assay: Parasitocidal activity against Toxoplasma gondii RH tachyzoites expressing yellow fluorescent protein infected in HFF cells at 1 uM administered for 4 days followed by compound wash out measured after 11 to 25 days; assay type: functional, organism-based; summary of the method: as §3
Compound,MIC50 (Toxoplasma gondii [1]) [µM],MIC90 (Toxoplasma gondii [1]) [µM],also measured
Cc1cc(C)cc(NC(=O)c2cc(Cl)ccc2O)c1,> 1,> 1,–
O=C(Nc1ccc([N+](=O)[O-])cc1Cl)c1ccccc1O,> 1,> 1,–
O=C(Nc1cccc(OC(C(F)(F)F)C(F)(F)F)c1)c1cc(Cl)ccc1O,> 1,> 1,–
CN(CC(=O)NN)C(=O)Oc1ccc(Cl)cc1C(=O)Nc1ccc([N+](=O)[O-])cc1Cl.Cl,0.016,0.125,Activity (Toxoplasma gondii [2]): Active; Activity (Mus musculus): Non-toxic; IC50 (Plasmodium falciparum [3]): 2700 nM; Activity (Toxoplasma gondii [4]): Active; Activity (Toxoplasma gondii [5]): Active; Activity (HFF): > 1000 nM; IC50 (Toxoplasma gondii [6]): 16 nM; IC90 (Toxoplasma gondii [6]): 125 nM
O=C(Nc1ccc2c(c1)OCCO2)c1cc(Cl)ccc1O,> 1,> 1,–
O=C(Nc1cccc(F)c1)c1cc(Cl)ccc1O,0.5,0.75,–
Nc1ccc(NC(=O)c2cc(Cl)ccc2O)c(Cl)c1,> 1,> 1,–
O=c1[nH]c(=O)c2nc[nH]c2[nH]1,–,–,growth inhibition (GI) (Toxoplasma gondii [7]): Active
CN(CC(=O)NN)C(=O)Oc1ccc(Cl)cc1C(=O)Nc1cc(C(F)(F)F)cc(C(F)(F)F)c1.Cl,0.125,0.125,growth inhibition (GI) (Toxoplasma gondii [7]): Active; Activity (Toxoplasma gondii [8]): Active; Activity (Mus musculus): Non-toxic; Activity (HFF): > 1000 nM; IC50 (Toxoplasma gondii [6]): 125 nM; IC90 (Toxoplasma gondii [6]): 125 nM
O=C(Nc1cc(F)cc(F)c1)c1cc(Cl)ccc1O,> 1,> 1,–
O=C(Nc1ccc(Cl)cc1F)c1cc(Cl)ccc1O,> 1,0.5,–
O=C(Nc1ccc([N+](=O)[O-])cc1Cl)c1cc(Cl)ccc1O [NICLOSAMIDE],0.2,0.2,–
N#Cc1ccc(Cl)c(NC(=O)c2cc(Cl)ccc2O)c1,0.5,0.75,–
COc1ccc(NC(=O)c2cc(Cl)ccc2O)c(OC)c1OC,> 1,> 1,–
COc1c(C)c2c(c(O)c1C/C=C(\C)CCC(=O)O)C(=O)OC2,–,–,growth inhibition (GI) (Toxoplasma gondii [7]): Active
Cc1ccc(O)c(C(=O)Nc2ccc([N+](=O)[O-])cc2Cl)c1,0.25,0.25,–
Cc1cccc(NC(=O)c2cc(Cl)ccc2O)c1,> 1,> 1,–
CCOc1cccc(NC(=O)c2cc(Cl)ccc2O)c1,> 1,> 1,–
O=C(Oc1ccc(Cl)cc1C(=O)Nc1ccc([N+](=O)[O-])cc1Cl)c1ccccc1,0.061,0.125,growth inhibition (GI) (Toxoplasma gondii [7]): Active; IC50 (Plasmodium falciparum [3]): 690 nM; IC50 (Plasmodium falciparum [9]): 770 nM; Activity (Toxoplasma gondii [10]): Active; Activity (Toxoplasma gondii [4]): Active; Activity (Toxoplasma gondii [5]): Active; Activity (Toxoplasma gondii [11]): Active; Activity (HFF): > 1000 nM; IC50 (Toxoplasma gondii [6]): 61 nM; IC90 (Toxoplasma gondii [6]): 125 nM
C#Cc1cc(NC(=O)c2cc(Cl)ccc2O)ccc1F,> 1,> 1,–

Compound,MIC50 (Toxoplasma gondii [1]) [µM],MIC90 (Toxoplasma gondii [1]) [µM],also measured
COc1ccc(C)c(NC(=O)c2cc(Cl)ccc2O)c1,> 1,> 1,–
CC(C)Oc1cccc(NC(=O)c2cc(Cl)ccc2O)c1,> 1,> 1,–
COC(=O)[C@@H]1CCCN1C(=O)Oc1ccc(Cl)cc1C(=O)Nc1ccc([N+](=O)[O-])cc1Cl,> 1,> 1,–
O=C(Nc1ccc([N+](=O)[O-])cc1Cl)c1cc(Cl)ccc1OC(=O)N1CCOCC1,> 1,> 1,–
O=C(Nc1cccc(Br)c1)c1cc(Cl)ccc1O,0.5,0.75,–
COc1ccc(F)cc1C(=O)Nc1ccc([N+](=O)[O-])cc1Cl,> 1,> 1,–
COc1ccc(NC(=O)c2cc(Cl)ccc2O)cc1OC,> 1,> 1,–
COc1ccc(F)cc1C(=O)Nc1ccc([N+](=O)[O-])cc1F,> 1,> 1,–
O=C(Nc1cc(Cl)cc(Cl)c1)c1cc(Cl)ccc1O,0.25,0.25,–
O=C(Nc1cccc(Cc2ccccc2)c1)c1cc(Cl)ccc1O,0.75,0.75,–
C#Cc1cccc(NC(=O)c2cc(Cl)ccc2O)c1,> 1,> 1,–
N#Cc1cccc(NC(=O)c2cc(Cl)ccc2O)c1,> 1,> 1,–
CN1CCN(C(=O)Oc2ccc(Cl)cc2C(=O)Nc2ccc([N+](=O)[O-])cc2Cl)CC1,0.5,0.75,–
O=C(Nc1cc(C(F)(F)F)cc(C(F)(F)F)c1)c1cc(Cl)ccc1O [IMD-0354],0.016,0.125,growth inhibition (GI) (Toxoplasma gondii [7]): Active; IC50 (Plasmodium falciparum [3]): 1300 nM; IC50 (Plasmodium falciparum [9]): 1400 nM; Activity (Toxoplasma gondii [10]): Active; Activity (Toxoplasma gondii [4]): Active; Activity (Toxoplasma gondii [5]): Active; Activity (Toxoplasma gondii [11]): Active; Activity (HFF): > 1000 nM; IC50 (Toxoplasma gondii [6]): 16 nM; IC90 (Toxoplasma gondii [6]): 125 nM
O=C(Nc1cccc(C(F)(F)F)c1)c1cc(Cl)ccc1O,0.25,0.25,–
CCc1cccc(NC(=O)c2cc(Cl)ccc2O)c1,0.25,0.5,–
O=C(Nc1cccc(Oc2ccccc2)c1)c1cc(Cl)ccc1O,> 1,> 1,–
C=Cc1cccc(NC(=O)c2cc(Cl)ccc2O)c1,0.25,0.75,–
O=C(Nc1cccc(Cl)c1)c1cc(I)cc(I)c1O,> 1,> 1,–
CCOc1cccc(NC(=O)c2cc(F)ccc2O)c1,> 1,> 1,–
